From publication PMC3540799 (NeuroImage, 2012)
Like-named read-outs stand apart in the source and are kept apart here.

Columns and labels:
[1] = system: HDAC class IIa enzymes; assay: SAHA-mediated dose-dependent inhibition of [18F]FAHA accumulation in the brain; type: in vivo, rhesus macaques; conditions: pretreatment with increasing doses of SAHA; blood plasma
[2] = cited from earlier work
[3] = Dynamic PET/CT/MRI of the brain with compartmental pharmacokinetic modeling; type: in vivo, rhesus macaques; conditions: for k1 (influx rate constant) / k2 (efflux rate constant) / k3 rate constant: baseline
In short: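 Four rhesus macaques (2 male, 2 female): atropine 0.04 mg/kg i.m., ketamine 10–15 mg/kg i.m., isoflurane 1–3% in oxygen; i.v. tracer via saphenous vein. Baseline dynamic PET with the 18F-labelled HDAC substrate and, separately, its 18F-labelled cleavage product. Carotid-derived plasma input was corrected by plasma-to-blood ratio and radio-HPLC metabolite fractions. Rate constants came from two-input, three-tissue-compartment fitting of regional brain time-activity curves.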

[4] = up to 3 hours post radiotracer administration; ref Nishii et al., 2011; cited from earlier work
[5] = Radioactivity and radiolabeled metabolites in blood plasma; type: in vivo, rhesus macaques
In short: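 Macaques received atropine and ketamine i.m., then isoflurane 1–3% in oxygen. Tracer was given i.v. via saphenous vein, and venous blood (0.5 mL) was drawn at 0, 1, 2, 3, 5, 10 and 30 min. Whole blood and plasma were gamma counted. Heparinized plasma was extracted with 3 volumes acetonitrile and run on radio-HPLC. Parent and metabolite fractions came from peak areas, expressed as %ID/mL.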

[6] = system: class IIa HDACs; type: biochemical; conditions: non-radiolabeled FAHA; 10 ng enzyme, 30 min at 30°C
[7] = at 30 min after the radiotracer administration; ref Nishii R, 2007; cited from earlier work
[8] = ref Hendricks, et al 2011, Zeglis

## O=C(CCCCCCC(=O)Nc1ccccc1)NO [SAHA, vorinostat]
[1]
  effect on circulation half-time and AUC of [18F]FAHA: dose-dependent log-linear increase

## Nc1ccccc1NC(=O)c1ccc(CN[11C](=O)OCc2cccnc2)cc1 [[^11C]MS-275]
[2]; ref Hooker, et al 2010
  accumulation in the brain (PET): did not accumulate in the brain
  blood-brain barrier (BBB) permeability: poor

## O=C(O)C[18F] [[^18F]FACE, [^18F]fluoroacetate]
[3]; 30 min post injection
  brain-to-muscle concentration ratio: 0.78±0.28
  whole brain-to-blood concentration ratio: 0.55±0.18
[3]; Amygdala
  k1 (influx rate constant): 0.020 ± 0.035
  k2 (efflux rate constant): 0.088 ± 0.063
  k3 rate constant: 0.047 ± 0.040
[3]; Cerebellum
  k1 (influx rate constant): 0.055 ± 0.054
  k2 (efflux rate constant): 0.202 ± 0.125
  k3 rate constant: 0.044 ± 0.066
[3]; Hippocampus
  k1 (influx rate constant): 0.021 ± 0.034
  k2 (efflux rate constant): 0.118 ± 0.031
  k3 rate constant: 0.054 ± 0.039
[3]; Inferior colliculus
  k1 (influx rate constant): 0.019 ± 0.045
  k2 (efflux rate constant): 0.034 ± 0.024
  k3 rate constant: 0.022 ± 0.021
[3]; Nucleus accumbens
  k1 (influx rate constant): 0.056 ± 0.052
  k2 (efflux rate constant): 0.179 ± 0.146
  k3 rate constant: 0.025 ± 0.034
[3]; Peri-aqueductal gray
  k1 (influx rate constant): 0.021 ± 0.044
  k2 (efflux rate constant): 0.050 ± 0.034
  k3 rate constant: 0.026 ± 0.023
[3]; Putamen
  k1 (influx rate constant): 0.024 ± 0.033
  k2 (efflux rate constant): 0.059 ± 0.063
  k3 rate constant: 0.026 ± 0.031
[3]; Temporal cortex
  k1 (influx rate constant): 0.016 ± 0.046
  k2 (efflux rate constant): 0.037 ± 0.014
  k3 rate constant: 0.033 ± 0.018
[3]; Thalamus
  k1 (influx rate constant): 0.020 ± 0.482
  k2 (efflux rate constant): 0.048 ± 0.067
  k3 rate constant: 0.022 ± 0.022
[3]; White matter
  k1 (influx rate constant): 0.015 ± 0.019
  k2 (efflux rate constant): 0.089 ± 0.103
  k3 rate constant: 0.029 ± 0.022
[3]; Whole brain
  k1 (influx rate constant): 0.045 ± 0.034
  k2 (efflux rate constant): 0.170 ± 0.145
  k3 rate constant: 0.033 ± 0.065
[3]; fold less than [18F]FAHA
  efflux rate constant k2FACE relative to that of [18F]FAHA: 4 to 10 fold
[4]
  [18F]fluorocitrate anabolite in blood: not detectable
[5]; 30 min post [18F]FACE administration
  [18F]fluoride in blood plasma: < 2 % of total radioactivity
[5]; rhesus monkey, in vivo
  Partition of [18F]FACE-derived radioactivity in blood between RBCs and plasma: 70.2±8.4%

## O=C(C[18F])NCCCCCC(=O)Nc1ccccc1 [[^18F]FAHA, 6-([^18F]fluoroacetamido)-1-hexanoicanilide]
[3]; Amygdala
  k1 (influx rate constant): 0.512 ± 0.1283
  k2 (efflux rate constant): 0.493 ± 0.118
  k3 rate constant: 0.259 ± 0.093
[3]; Cerebellum
  k1 (influx rate constant): 0.645 ± 0.2594
  k2 (efflux rate constant): 1.001 ± 0.475
  k3 rate constant: 0.380 ± 0.279
[3]; Hippocampus
  k1 (influx rate constant): 0.595 ± 0.071
  k2 (efflux rate constant): 0.883 ± 0.738
  k3 rate constant: 0.279 ± 0.213
[3]; Inferior colliculus
  k1 (influx rate constant): 0.706 ± 0.2366
  k2 (efflux rate constant): 0.644 ± 0.312
  k3 rate constant: 0.267 ± 0.108
[3]; Nucleus accumbens
  k1 (influx rate constant): 0.626 ± 0.5812
  k2 (efflux rate constant): 1.181 ± 1.6532
  k3 rate constant: 0.401 ± 0.296
[3]; Peri-aqueductal gray
  k1 (influx rate constant): 0.619 ± 0.2961
  k2 (efflux rate constant): 0.554 ± 0.256
  k3 rate constant: 0.236 ± 0.088
[3]; Putamen
  k1 (influx rate constant): 0.708 ± 0.3726
  k2 (efflux rate constant): 0.731 ± 0.617
  k3 rate constant: 0.328 ± 0.079
[3]; Temporal cortex
  k1 (influx rate constant): 0.438 ± 0.2453
  k2 (efflux rate constant): 0.558 ± 0.2452
  k3 rate constant: 0.158 ± 0.056
[3]; Thalamus
  k1 (influx rate constant): 0.765 ± 0.4308
  k2 (efflux rate constant): 0.604 ± 0.365
  k3 rate constant: 0.192 ± 0.032
[3]; White matter
  k1 (influx rate constant): 0.463 ± 0.2052
  k2 (efflux rate constant): 0.810 ± 0.269
  k3 rate constant: 0.187 ± 0.135
[3]; Whole brain
  k1 (influx rate constant): 0.424 ± 0.2637
  k2 (efflux rate constant): 0.611 ± 0.5713
  k3 rate constant: 0.192 ± 0.222
[3]; whole brain
  whole brain Ki of [18F]FAHA relative to Ki of [18F]FACE: about 50 fold
[6]
  Kcat values for class IIa HDACs compared with other classes of HDACs: two orders of magnitude higher
[5]; by 30 min post injection
  fraction of [18F]FAHA catabolized to [18F]FACE in blood plasma: almost all
[7]
  accumulation of [18F]FAHA in the brain: significant accumulation

## O=C(CCCCCCC(=O)Nc1ccc([18F])cc1)NO [[^18F]SAHA, [^18F]suberoylanilide hydroxamic acid]
[2]; [8]
  accumulation in the brain (PET): did not accumulate in the brain
  washout from the brain: excessive washout
